Source: PubChem (Broad Institute)
FGF22 binding = binders of human FGF22 protein, primary screen, FGF22 synaptogenesis inhibitor project, biophysical, thermal shift, single point | Fibroblast growth factor 22 (Homo sapiens), Q9HCT0 | recombinant FGF22 thermal shift, SYPRO orange fluorescence; percent of sucrose octasulfate shift, DMSO zero | activity (Tm shift, normalised), % at 9.99 µM | hit rate 1.5% among 340,000;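 active = mean Tm shift, scaled 0 neutral to 100 positive control, at about 1.3% or above, every replicate too, limit read from the data; inconclusive = no clear call, values can overlap the other calls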
S100A4 inh HTS = inhibitors of S100A4-myosin IIA peptide binding, primary screen, biochemical, fluorescence polarization, TAMRA-MyoIIA peptide; Protein S100-A4 (Homo sapiens), P26447; inhibition, % at 10.7 µM; hit rate 0.14% among 360,000; AID 652163, 2013;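 active = mean inhibition of at least 70% across replicates, with every replicate also reaching that level; inconclusive = mean inhibition reaches 70% but some replicates fall short; inactive = mean inhibition below 70%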
Target sequence (P26447 whole entry, looked up): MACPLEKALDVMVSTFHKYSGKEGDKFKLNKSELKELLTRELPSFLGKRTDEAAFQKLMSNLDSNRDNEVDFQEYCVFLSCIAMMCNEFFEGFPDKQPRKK
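assay system = human S100A4 monomer with TAMRA-labelled myosin IIA peptide | also added = labelled myosin peptide probe, 5 nM | incubation = 5 min between mix addition and reading | control set = DMSO and TFP controls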
PDI turbidity = inhibitors of human PDI, primary screen, biochemical, turbidity, single point, plate reader; hit rate 0.052% among 350,000; PDI insulin aggregation turbidity, A650, 90 min; inhibition, % at 10 µM;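 active = mean inhibition across replicates of 30% or more, whatever share of single replicates reach that level; inconclusive = mean inhibition below 30% while every single replicate reaches 30%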
Target sequence (P07237 whole entry, looked up): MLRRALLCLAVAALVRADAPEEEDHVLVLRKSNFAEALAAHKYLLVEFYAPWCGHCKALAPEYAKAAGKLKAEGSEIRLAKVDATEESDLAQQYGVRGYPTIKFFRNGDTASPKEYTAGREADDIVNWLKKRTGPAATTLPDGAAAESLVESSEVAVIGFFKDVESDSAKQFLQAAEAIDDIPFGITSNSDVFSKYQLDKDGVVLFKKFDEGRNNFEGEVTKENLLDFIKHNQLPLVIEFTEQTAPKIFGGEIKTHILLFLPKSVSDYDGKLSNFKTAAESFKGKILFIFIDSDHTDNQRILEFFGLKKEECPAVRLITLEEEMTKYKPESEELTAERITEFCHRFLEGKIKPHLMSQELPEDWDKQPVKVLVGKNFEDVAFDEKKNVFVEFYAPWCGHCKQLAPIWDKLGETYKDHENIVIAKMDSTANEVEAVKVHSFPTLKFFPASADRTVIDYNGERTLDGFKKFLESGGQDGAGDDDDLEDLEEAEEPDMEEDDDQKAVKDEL
ERp5 inh = inhibitors of ERp5-driven insulin aggregation, primary screen, biochemical, turbidity, absorbance 650 nm, single point | Protein disulfide-isomerase A6 (Homo sapiens), Q15084 | 90 min | inhibition, % at 9.99 µM | hit rate 0.05% among 350,000 | AID 651711, 2012;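 active = mean replicate inhibition above about 25%, with every replicate also reaching it, limit read from the data, passing the limit was not always enough; inconclusive = only one of those two criteria met; inactive = neither criterion met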
ERAP1 inh = human ERAP1 aminopeptidase inhibitors, primary screen, biochemical, single point, plate reader; hit rate 0.15% among 340,000; recombinant ERAP1, Leu-AMC fluorescence, 60 min; inhibition, % at 10.7 µM; Endoplasmic reticulum aminopeptidase 1 (Homo sapiens), Q9NZ08;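 active = mean replicate inhibition of at least 30%, or all replicates individually reaching that 30% level; inactive = mean below 30% and not every replicate reaching it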;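 also: 0% = neutral control wells and 100% = L-leucinethiol positive control wells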
* = called active by the depositor; ? = inconclusive; . = no result shown; ! = a repeat was not active. The full list was thinned out, with hits kept by preference.

SMILES | FGF22 binding | S100A4 inh HTS | PDI turbidity | ERp5 inh | ERAP1 inh
C=CCN1N=C(/C=C/c2ccc(OC)cc2)CCC1=O | 0 | 4 | -11 | 0 | -1
COc1ccc(C=NNC(=S)Nc2ccc(F)cc2)cc1OC | 65* | 3 | -1 | -1 | 0
COc1ccc2c3c(n(C)c2c1)[C@@H](CO)N(C(=O)c1cccnc1)CC31CCN(S(=O)(=O)c2ccccc2)CC1 | 0 | . | . | . | .
Cc1ccc(NC(=O)c2cccs2)cc1[N+](=O)[O-] | 44* | -1 | -3 | -4 | 5
Nc1ccc(C(=O)Nc2ccc3nc(-c4ccncc4)[nH]c3c2)cc1 | 44* | -4 | -5 | 1 | 6
O=C(O)c1c(-c2ccccc2)c(-c2ccccc2)nc2ccccc12 | 43* | -3 | 2 | 2 | -3
Cc1cc(CN2CCCC(CO)(Cc3cccc(Cl)c3)C2)n[nH]1 (configuration not stated) | 44* | -7 | 1 | 2 | -1
C[C@@H]1CN([C@H](C)CO)C(=O)c2ccccc2-c2ccccc2CO[C@H]1CN(C)C(=O)Oc1ccccc1 | 0 | 94* | . | -3 | -4
CCCc1cc(=O)oc2cc(C)cc(OCC(=O)N[C@@H](CSCc3ccccc3)C(=O)O)c12 | 7.2* | -5 | . | 6 | 25
C=CCON/C(CCC)=C1\C(=O)C(C(=O)OC)C(C)(C)CC1=NC (configuration not stated) | 44* | -2 | -1 | -5 | -6
CCOC(=O)C1=C(C)NC(=S)NC1C (configuration not stated) | 44* | -1 | -8 | -4 | 0
O=C(Nc1ccncc1)C1CC(=O)N(c2ccccc2)C1 (configuration not stated) | 0 | -2 | -6 | 28* | 2
CCC(=O)Nc1ccc2c(c1)OC[C@@H](C)N(C(=O)CC1CC1)C[C@H](C)[C@@H](OC)CN(C)C2=O | 0 | -3 | . | -1 | 0
O=C(Nc1ccc(OCc2ccccc2)cc1)c1ccccc1 | 0 | 3 | 3 | -8 | 16
O=C(N/N=C/c1oc(O)c2ccccc12)c1ccccc1 | 44* | 2 | 8 | 0 | 3
Cc1cc(=O)oc2cc(OCC(=O)Nc3ccc(CN4CCOCC4)cc3)c(Cl)cc12 | 0 | -4 | -8 | -10 | 1
CCOc1ccc(NC(=O)CSc2nc3cc(C(=O)NCC4CCCO4)ccc3c(=O)n2CC2CCCO2)cc1 (configuration not stated) | 0 | -6 | -1 | 3 | -1
C[C@@H]1CN([C@H](C)CO)C(=O)Cc2cc(NS(=O)(=O)c3cccs3)ccc2O[C@H]1CN(C)C | 0 | -1 | . | 2 | -2
C[C@H](NC(=O)C[C@H]1C=C[C@H](NC(=O)c2cccnc2)[C@@H](CO)O1)c1ccccc1 | 0 | 46 | . | -2 | 4
CN(C(=O)C1CCC1C(=O)O)c1nc(-c2ccc(Cl)s2)cs1 (configuration not stated) | 0 | -7 | 1 | 1 | .
CCCCC(CC(O)COCC(C)C)C(=O)NN (configuration not stated) | 1 | 1 | 5 | 2 | 2
O=C(CCCCCN1C(=O)c2ccccc2C1=O)Nc1cccc(O)c1 | 0 | 7 | -10 | 0 | -2
CCN(CC)C(C(=O)NC1CCCCC1)c1ccc(C)cc1 (configuration not stated) | 43* | 2 | -1 | 1 | 4
Cc1nc([N+](=O)[O-])c(SCC(O)CCl)n1Cc1ccc(Cl)cc1 (configuration not stated) | 43* | -3 | 3 | -1 | 2
COc1ccc(S(=O)(=O)NCC2CCCN(C(=O)CN3CCCCC3)C2)cc1 (configuration not stated) | 0 | 1 | 2 | 1 | -1
SMILES | FGF22 binding | S100A4 inh HTS | PDI turbidity | ERp5 inh | ERAP1 inh
S=C(Nc1ccccc1)N1CCN(c2ccc(N3CCOCC3)nn2)CC1 | 0 | 2 | -22 | 0 | -2
Cc1noc(C)c1NC(=O)N(C)C[C@H]1Oc2c(NC(=O)c3cnccn3)cccc2C(=O)N([C@@H](C)CO)C[C@H]1C | 0 | -4 | . | 3 | 1
CC(c1ccon1)N(C)Cc1c(C(=O)N(C)Cc2ccccc2)nc2ccccn12 (configuration not stated) | 43* | -1 | 1 | 3 | 4
CCOc1ncccc1C(=O)OC(C)C(=O)NC(=O)NC1CCCCC1 (configuration not stated) | 43* | 3 | 2 | -1 | 0
CCOC(=O)C1(CCOC)CCN(C2C3CC4CC(C3)CC2C4)CC1 (configuration not stated) | 43* | -3 | 4 | 5 | -1
c1ccc(CC2CCN(c3nnnn3-c3ccccc3)CC2)cc1 | . | . | -9 | . | .
COc1ccc(-c2csc(-c3ccccc3)n2)c(OC)c1 | 43* | -11 | -4 | -7 | -1
O=C(C1CCCCC1)N1[C@@H]2CN(S(=O)(=O)c3ccccc3)c3ccccc3[C@@H]2[C@@H]1CO | 0 | 3 | . | -3 | 3
CC(C)Cc1c(O)nc(SCCN2CCOCC2)[nH]c1=O | . | . | 2 | . | .
C[C@@H]1CN([C@H](C)CO)C(=O)c2cc(NC(=O)C3CC3)ccc2O[C@@H]1CN(C)C(=O)Nc1ccc2c(c1)OCO2 | -1 | 103* | . | 3 | -3
COc1cc(C2NCCc3c2[nH]c2ccccc32)ccc1OC(C)C (configuration not stated) | 44* | -1 | . | 1 | 1
CN(Cc1ccccc1)S(=O)(=O)c1cccc2nsnc12 | 44* | -6 | 0 | -1 | 1
C/C(N)=C(/C#N)C(=O)CSc1nnc(Nc2cccc(C)c2C)s1 | 0 | -2 | -5 | -7 | -1
Cc1noc(C)c1NC(=O)N(C)C[C@H]1Oc2ccc(NC(=O)c3ccncc3)cc2C(=O)N([C@H](C)CO)C[C@@H]1C | 0 | 27 | 12 | 28*! | 4
COc1ccc(CCN2C(=O)CS/C2=N\NC(=O)c2cccs2)cc1OC | 44* | -3 | 7 | -8 | 0
COc1ccc(NC(=O)c2ccc(NC(=O)c3ccncc3)cc2)cc1 | 1 | -10 | 1 | 4 | -2
O=C1C2CCCCC2C(=O)N1Cc1ccccc1 (configuration not stated) | 43* | 12 | 3 | 1 | -2
O=C(C[C@H]1C[C@@H]2c3cc(NC(=O)Nc4ccccc4)ccc3O[C@@H]2[C@H](CO)O1)NCc1ccncc1 | 0 | -11 | . | 1 | -3
COc1ccc(Cl)cc1NC(=O)CCCC(=O)c1ccccc1 | 0 | -29 | -4 | 3 | 1
O=C(NCc1cccnc1)c1cccc(S(=O)(=O)N2CCCCC2)c1 | . | . | -8 | . | .
CCC/C(=C1/c2ccccc2C(=O)N1c1ccccc1)c1ccc2c(c1)OCO2 | 0 | -4 | -3 | 2 | 0
CS(=O)(=O)Nc1ccc2c(c1)[C@@H]1C[C@@H](CC(=O)NCCc3ccccc3)O[C@@H](CO)[C@@H]1O2 | 0 | 2 | . | -3 | 0
Cc1nnc(SCC2=C(C(=O)O)N3C(=O)C(NC(=O)Cn4nc(C(F)F)c(Cl)c4C)C3SC2)s1 (configuration not stated) | 43* | -1 | 0 | 8 | 2
CC1Sc2ccc(S(=O)(=O)NCCc3ccc(S(N)(=O)=O)cc3)cc2NC1=O (configuration not stated) | 0 | -11 | -2 | 7 | 4
